# MC4R antag cAMP: blocks human MC4R cAMP signaling; P32245; hit rate 0.48% among 360,000; MC4R-expressing cells, MTII-stimulated cAMP, LANCE TR-FRET; AID 540295; inhibition, % at 6.5 µM;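 active = inhibition above its plate's cutoff, the mean of tested wells on that plate plus 3 SD, cut at about 29% in these data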;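 also: 0% = Melanotan II alone and 100% = Melanotan II plus saturating MCL0020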
# Target sequence (P32245 whole entry, looked up): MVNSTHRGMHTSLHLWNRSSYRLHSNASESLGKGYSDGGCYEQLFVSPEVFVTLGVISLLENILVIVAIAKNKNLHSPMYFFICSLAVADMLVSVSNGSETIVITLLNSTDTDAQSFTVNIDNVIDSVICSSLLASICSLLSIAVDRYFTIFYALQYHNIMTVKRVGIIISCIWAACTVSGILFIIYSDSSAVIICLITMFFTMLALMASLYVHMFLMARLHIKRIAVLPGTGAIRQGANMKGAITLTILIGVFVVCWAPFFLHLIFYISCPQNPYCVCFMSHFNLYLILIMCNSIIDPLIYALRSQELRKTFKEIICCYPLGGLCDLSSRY
#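 System – human MC4R-expressing U2OS cells · Also added – Melanotan II · Dosing – one concentration, 6.5 µM nominal · Timing – 30-min compound, 1-h challenge, 1-h detection, room temperature · Measured by – Eu-cAMP/anti-cAMP TR-FRET, emission 671 nm · Replicates – singlicate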
# MC4R barr agon: human MC4R agonism via beta-arrestin; U2OS MC4R beta-arrestin complementation, luminescence; percent of melanotan II response, DMSO zero; hit rate 0.98% among 360,000; P32245; activation, % at 8.9 µM;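 active = activation above a per-plate cutoff, the mean activation of sample wells on that plate plus 3 SD, cut at about 8% in these data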
# HTR5A inv ctr: counter-screen for OPRM1-OPRD1 inverse agonists: human HTR5A inverse agonism; AID 504634; HTR5A cell line, luminescence; inhibition, % at 9.3 µM; hit rate 0.083% among 340,000; in the data active = inhibition mostly above about 23%, no sharp cut-off; inactive = mostly below about 18%;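 also: 0% = cells with DMSO and 100% = no-cell wells with DMSO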
# HTR5A ag: activates human HTR5A in OPRM1-OPRD1 agonist counter-screen; AID 504692; HTR5A agonist assay, luminescence, cell-based; hit rate 0.61% among 340,000; activation, % at 9.3 µM; in the data active = activation mostly above about 9.5%, no sharp cut-off; inactive = mostly below about 7.6%;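 also: 0% = cells with vehicle only and 100% = reference agonist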
# OPRM1-OPRD1 inv: inverse agonist of human OPRM1-OPRD1 heterodimerization; cell-based MOR-DOR heterodimer luminescence, inverse agonism; P35372+P41143; AID 504357; inhibition, % at 9.3 µM; hit rate 0.21% among 340,000; in the data active = inhibition above about 22%, passing the limit was not always enough;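 also: 0% = cells with DMSO and 100% = wells without cells with DMSO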
# OPRM1-OPRD1 ag: OPRM1-OPRD1 heterodimerization agonism. P35372+P41143. cells, luminescence. activation, % at 9.3 µM. hit rate 0.3% among 340,000. AID 504326;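 also: 0% = vehicle-treated cells and 100% = reference agonist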
# MOR-DOR ag conf: OPRM1-OPRD1 heterodimer agonism, confirmation | cells, MOR-DOR heterodimerization, luminescence complementation | shares compounds with OPRM1-OPRD1 ag | activation, % at 9.3 µM | hit rate 45% among 830 | AID 504904;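 also: 0% = vehicle-treated cells and 100% = reference agonist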
# HTR5A ag counter: counter-screen for OPRM1-OPRD1 agonists: human HTR5A agonism; shares compounds with OPRM1-OPRD1 ag; HTR5A agonist counterscreen, cell luminescence; activation, % at 9.3 µM; hit rate 8% among 830; in the data active = activation above about 17%;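 also: 0% = vehicle-treated cells and 100% = reference agonist response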
# U2OS cAMP counter: U2OS forskolin cAMP inhibition counter-screen; parental U2OS, LANCE TR-FRET; hit rate 26% among 1,600; inhibition, % at 6.5 µM; shares compounds with MC4R antag cAMP;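 active = mean inhibition over triplicates above the low-control well mean plus 3 SD, set per campaign, cut at about 13% in these data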;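 also: signal is single emission at 671 nm which falls as cellular cAMP rises; 0% = forskolin-stimulated wells and 100% = buffer without forskolin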
# MC4R cAMP antag: human MC4R cAMP antagonism confirmation. shares compounds with MC4R antag cAMP. MC4R-expressing cells, MTII-stimulated cAMP, TR-FRET. inhibition, % at 6.5 µM. hit rate 27% among 1,600. AID 602195; in the data active = inhibition above about 29%;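 also: 0% = agonist stimulated wells alone and 100% = agonist stimulated wells plus saturating reference antagonist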
# An asterisk follows results filed as active; i = inactive; nt = no result shown. The list is not random: actives were taken first. Their share in the collection is about 2.4%. Rule as the data show it, unless noted: active = activation above about 18%; inactive = the rest.
SMILES,MC4R antag cAMP,MC4R barr agon,HTR5A inv ctr,HTR5A ag,OPRM1-OPRD1 inv,OPRM1-OPRD1 ag,MOR-DOR ag conf,HTR5A ag counter,others
N#CCCn1cc(C(=O)Nc2ccccc2Cl)c(-c2ccc(F)cc2)n1,2.1,-0.8,14.6,-3.9,16.5,-3.3,nt,nt,
CS(=O)(=O)c1ccc(C2=C(CNC(=O)c3cccnc3)[C@H]3CC[C@@H](C2)N3Cc2ccccc2)cc1,0.0,-1.4,nt,nt,nt,nt,nt,nt,
COC(=O)C1=C(c2ccc3ccccc3c2)C[C@@H]2CC[C@H]1N2C(=O)NCc1ccco1,6.3,-2.2,16.6,6.7,14.7,-2.6,nt,nt,
COc1ccc(OC)c(N2Cc3ccccc3C2=N)c1,3.2,-1.9,-28.5,-4.1,3.0,-0.6,nt,nt,
CCOC(=O)C1(CCc2ccccc2)CCN(Cc2csc(C(C)=O)c2)CC1,-3.6,3.0,-12.1,4.6,-358.2,63.3*,2.5,18.0*,
Cn1cc[n+](C)c1P(=S)(c1ccccc1)c1ccccc1,0.7,1.7,18.9,-6.8,-217.6,39.5*,5.3,14.6,
CCOC(=O)C1(c2ccccc2)CCN(CCC(=O)Nc2cccc(Br)c2)CC1,6.7,1.0,8.1,12.7,-312.8,49.1*,57.5*,-0.7,
Clc1ccc(C(c2ccc(Cl)cc2)n2cc[n+](CC(OCc3ccc(Cl)cc3Cl)c3ccc(Cl)cc3Cl)c2)cc1 (centres undefined),61.2*,0.5,-10.4,19.8,-347.0,62.6*,50.1*,9.7,U2OS cAMP counter=20.1*;MC4R cAMP antag=71.3*
CC12C(C(=O)O)C1(c1ccccc1)C2C(=O)O (centres undefined),10.6,-0.4,-6.3,1.7,6.5,-1.5,nt,nt,
CCOC(=O)C1(CCc2ccccc2)CCN(Cc2cccc3cnccc23)CC1,-0.3,3.2,-7.8,6.6,-68.7,14.5,nt,nt,
COC(=O)C1=C(c2ccc(F)cc2OCc2ccccc2)C[C@@H]2CC[C@H]1N2C(=O)N1CCOCC1,-7.0,-0.7,-4.5,1.7,22.2,-4.8,nt,nt,
CCCN1CCc2cccc3c2[C@H]1Cc1ccc(O)c(O)c1-3,-9.1,0.1,-13.9,3.9,-100.5,18.6*,20.1*,2.9,
Cc1c(P(=S)(c2ccccc2)c2ccccc2)[n+]2ccccc2n1C,6.6,-0.4,-15.7,2.2,-71.3,14.2,nt,nt,
CCc1cc(=O)[nH]c(SCCCF)n1,3.2,-2.8,-13.6,4.8,6.2,-1.2,nt,nt,
CCOC(=O)C1(CCc2ccccc2)CCN(Cc2cccc3c2OCO3)CC1,3.7,1.4,9.5,-3.7,-205.7,35.5*,11.2,0.1,
COC(=O)C1=C(c2ccccc2OCc2ccccc2)C[C@@H]2CC[C@H]1N2C(=O)NCCOc1ccccc1Cl,7.2,-0.8,-16.8,1.4,6.0,-1.1,nt,nt,
CC12CC[C@H]3[C@@H](CCC4(O)C[C@H](O)CCC34/C=N/NC(=O)c3ccccc3[N+](=O)[O-])C1(O)CCC2C1=CC(=O)OC1 (some centres undefined),-4.7,4.3,-38.2,10.6*,-95.7,21.4*,3.0,10.1,
COC1C(O)C(C)OC(OC2CCC3(C)C(CCC4C3C(O)CC3(C)C(C5=CC(=O)OC5)CCC43O)C2)C1O (centres undefined),3.0,17.9*,-119.7,31.2*,-373.5,85.3*,28.4*,0.5,
CCOC(=O)C1(c2ccccc2)CCN(CCC(C#N)(c2ccccc2)c2ccccc2)CC1,10.8,-0.1,-24.8,6.9,i,288.1*,-0.1,3.6,
CCC1CN(C)CCC1(OC(C)=O)c1ccccc1 (centres undefined),5.9,-1.7,6.2,-4.4,-123.7,24.7*,22.9*,4.5,

# Assay outcomes (PubChem BioAssay)
